# Results reported in PMC3157043 (Nuclear medicine and biology, 2011).
# Legend:
# A2A = conditions: cited from earlier work
# [1] = normal rats; cited from earlier work
# adenosine A2A = adenosine A2A (Rattus norvegicus, UniProt P30543); assay: In vitro autoradiography of rat brain slices; assay type: binding; conditions: 90 min incubation, 2.3 MBq tracer, phosphor imaging
# A2A receptor [2] = target: T1, A2A receptor (Rattus norvegicus, UniProt P30543); assay: Ex vivo brain autoradiography / in vivo blocking; conditions: 30 min after i.v. injection of 12.9 MBq, 50 µm slices
# [3] = In vivo biodistribution in normal rats; set-up: species or system rat
# How it was run: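 Non-lesioned male SD rats received ~11.1 MBq (300 µCi)/rat radiotracer i.v. in saline. They were killed by CO2 asphyxiation at 30 (n = 4), 60 (n = 4) or 120 min (n = 6). Brain, blood and other tissues were wet-weighed and gamma-counted, and uptake was expressed as %ID/g. Data are mean ± SEM, with means compared by 1-way ANOVA.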
# A2A receptor [4] = target: T1, A2A receptor; assay: PET kinetic experiment in normal rats; assay type: in vivo
# How it was run: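 Unlesioned male SD rats, age-matched to 13–14-week lesioned rats, were imaged on an Inveon microPET under isoflurane (2–3% v/v in O2). Each received […]/rat radiotracer i.v. in saline, followed by a 30 min list-mode emission scan. Caudate-putamen ROI mean pixel values were converted to counts/g/min (1 g/mL density) and divided by injected dose to give %ID/g, reported as mean ± SEM.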
# A2A receptor [5] = target: T1, A2A receptor; assay: PET kinetic experiment in unilaterally 6-OHDA-lesioned rats; assay type: in vivo
# [6] = In vitro metabolism in cryopreserved rat hepatocytes; assay type: in vitro ADME; conditions: rat hepatocyte incubation
# T1 sequence (P30543 whole entry): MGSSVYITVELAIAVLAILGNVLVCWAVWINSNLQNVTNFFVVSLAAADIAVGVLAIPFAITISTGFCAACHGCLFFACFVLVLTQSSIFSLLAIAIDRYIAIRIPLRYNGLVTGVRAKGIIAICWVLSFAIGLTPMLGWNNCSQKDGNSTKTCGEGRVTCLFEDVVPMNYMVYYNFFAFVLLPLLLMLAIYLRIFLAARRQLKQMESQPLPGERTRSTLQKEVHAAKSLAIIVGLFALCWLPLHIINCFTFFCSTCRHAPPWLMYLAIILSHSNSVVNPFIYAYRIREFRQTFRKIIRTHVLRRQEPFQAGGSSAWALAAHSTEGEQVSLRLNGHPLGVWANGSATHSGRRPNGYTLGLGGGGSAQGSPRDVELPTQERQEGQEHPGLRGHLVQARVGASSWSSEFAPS
# Chain of adenosine A2A (P30543 whole entry): as above
smiles,measurement,setting,value
"Nc1nc2c(cnn2CCCc2ccc(OCCF)cc2)c2nc(-c3ccco3)nn12 [MRS5425, 7-(3-(4-(2-fluoroethoxy)phenyl)propyl)-2-(furan-2-yl)-7H-pyrazolo[4,3-e][1,2,4]triazolo[1,5-c]pyrimidin-5-amine]",selectivity over A1 and A3,A2A; A2A versus A1 and A3,1000 fold
same,Ki,A2A; read-out: Ki for A2A,0.0124 µM
[11CH3]Oc1ccc(CCCn2ncc3c2nc(N)n2nc(-c4ccco4)nc32)cc1 [[^11C]-SCH442416],time of maximum radioactivity accumulation in striatum,[1],5 min
same,time to reach 50% of peak striatal %ID/g,[1],≤ 25 min
same,time to reach lowest striatal %ID/g,[1],≤ 60 min
"Nc1nc2c(cnn2CCCc2ccc(OCC[18F])cc2)c2nc(-c3ccco3)nn12 [[^18F]-MRS5425, 7-(3-(4-(2-[^18F]fluoroethoxy)phenyl)propyl)-2-(furan-2-yl)-7H-pyrazolo[4,3-e][1,2,4]triazolo[1,5-c]pyrimidin-5-amine]",radioactivity binding on coronal brain slices,adenosine A2A,radioactivity binding (dark area in Fig 1 b) in the caudate-putamen (striatum) nucleus bilaterally
same,ex vivo radioactivity binding in brain slices,A2A receptor [2],radioactivity binding in the striatal region bilaterally
same,primary accumulation (tissues),"[3]; 30, 60, 120 min biodistribution",intestine and urine
same,uptake in striatum,"[3]; 30 min after i.v. injection, n = 4, mean ± SEM",0.25 ± 0.09 %ID/g
same,uptake in striatum,"[3]; 60 min after i.v. injection, n = 4, mean ± SEM",0.35 ± 0.10 %ID/g
same,uptake in striatum,"[3]; 120 min after i.v. injection, n = 6, mean ± SEM",0.13 ± 0.03 %ID/g
same,uptake in striatum compared to blood,[3]; at 30 and 60 min,~ 2 fold
same,bone uptake in imaging studies,"A2A receptor [4]; PET imaging in rats, marker of defluorination",not observed
same,plateau of striatal %ID/g held until,A2A receptor [4]; normal rats,3.5 min
same,striatal uptake versus cortical and other regions,"A2A receptor [4]; normal rats, PET images",significantly higher uptake
same,time of decline to 75% of peak %ID/g,"A2A receptor [4]; normal rats, striatum TAC",about 6 min
same,time of maximum striatal ROI-derived %ID/g,"A2A receptor [4]; normal rats, striatum TAC",90 s
same,plateau maintained after maximum,"A2A receptor [4]; normal rats, striatum TAC, additional time after 90 sec",2 min
same,%ID/g values compared with [11C]-SCH442416 in monkeys,A2A receptor [4]; rat striatum versus 0.035 %ID/mL in monkeys,~ 20 fold
same,plateau of striatal %ID/g held until,A2A receptor [5]; 6-OHDA rats,4.5 min
same,plateau maintained after peak,"A2A receptor [5]; 6-OHDA-lesioned rats, saline",about 3 min
same,time of peak baseline striatal %ID/g,"A2A receptor [5]; 6-OHDA-lesioned rats, saline, both lesioned and intact sides",90 s
same,%ID/g in lesioned side compared to intact side,"A2A receptor [5]; saline baseline, after plateau to 30 min, p < 0.05",significantly higher
same,defluorination,[6],evidence for defluorination
same,metabolite observed,"[6]; HPLC-MS, m/z +16, believed N-oxidation",a major fluorine-containing metabolite
